{"source": "ChEMBL document CHEMBL1151465", "about": "“Interactions of methylene blue with human disulfide reductases and their orthologues from Plasmodium falciparum” (Antimicrob Agents Chemother, 2008)", "key": {"[1]": {"assay": "Dissociation constant, pKa of the compound", "type": "physicochemical"}, "[2]": {"assay": "Solubility in 100 mM phosphate buffer at pH 7.0", "type": "physicochemical"}, "Plasmodium falciparum": {"system": "Plasmodium falciparum", "assay": "Antiplasmodial activity after 42 hrs against chloroquine-resistant Plasmodium falciparum K1 treated for 6 hrs by Giemsa stain", "type": "functional, organism-based"}, "Albumin": {"molecular_target": "Albumin (Bos taurus, UniProt P02769)", "sequence (P02769 whole entry)": "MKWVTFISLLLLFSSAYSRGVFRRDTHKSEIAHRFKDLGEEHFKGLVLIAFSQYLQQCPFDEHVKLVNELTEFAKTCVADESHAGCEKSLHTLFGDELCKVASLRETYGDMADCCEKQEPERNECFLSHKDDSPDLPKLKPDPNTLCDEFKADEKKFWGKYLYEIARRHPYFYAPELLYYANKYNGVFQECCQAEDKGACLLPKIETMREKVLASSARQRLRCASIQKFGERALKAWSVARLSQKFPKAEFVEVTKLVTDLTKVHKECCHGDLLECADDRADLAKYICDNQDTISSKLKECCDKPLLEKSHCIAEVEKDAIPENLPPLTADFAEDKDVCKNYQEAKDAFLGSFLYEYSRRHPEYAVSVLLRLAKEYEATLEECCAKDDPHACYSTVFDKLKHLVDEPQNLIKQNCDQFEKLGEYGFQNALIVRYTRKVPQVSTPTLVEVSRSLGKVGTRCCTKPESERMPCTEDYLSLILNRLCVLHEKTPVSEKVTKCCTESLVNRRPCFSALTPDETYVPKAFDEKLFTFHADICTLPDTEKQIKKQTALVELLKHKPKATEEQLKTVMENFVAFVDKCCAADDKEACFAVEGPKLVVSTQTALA", "assay": "Binding affinity to bovine serum albumin by fluorescence spectroscopy", "type": "ADME", "settings": "read-out: Kdiss; call rule not given here"}, "[3]": {"assay": "Stability at pH 5.0", "type": "physicochemical", "settings": "buffer"}, "[4]": {"molecular_target": "T1, Glutathione reductase, mitochondrial (Homo sapiens, UniProt P00390)", "T1 sequence (P00390 whole entry)": "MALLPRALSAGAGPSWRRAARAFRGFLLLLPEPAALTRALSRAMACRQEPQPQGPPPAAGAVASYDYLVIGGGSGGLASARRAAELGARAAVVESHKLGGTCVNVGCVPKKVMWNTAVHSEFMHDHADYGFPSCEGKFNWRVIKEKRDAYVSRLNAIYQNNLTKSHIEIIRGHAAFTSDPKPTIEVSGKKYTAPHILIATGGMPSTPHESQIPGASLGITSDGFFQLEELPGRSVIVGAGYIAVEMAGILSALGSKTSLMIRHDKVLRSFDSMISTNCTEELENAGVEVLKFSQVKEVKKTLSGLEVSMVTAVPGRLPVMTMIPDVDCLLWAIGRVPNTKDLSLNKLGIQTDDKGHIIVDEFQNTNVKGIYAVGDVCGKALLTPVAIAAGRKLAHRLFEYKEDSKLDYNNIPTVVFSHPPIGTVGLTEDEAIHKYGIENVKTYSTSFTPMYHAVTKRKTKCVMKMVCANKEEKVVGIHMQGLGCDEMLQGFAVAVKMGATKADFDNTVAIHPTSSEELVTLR", "assay": "Inhibition of human recombinant glutathione reductase at pH 6.9", "summary_of_the_method": "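Recombinant human GR was assayed with its physiological disulfide substrate at 10 mU/ml enzyme and 25°C. The buffer was 47 mM potassium phosphate, 1 mM EDTA and 200 mM KCl at pH 6.9, with NADPH as reductant. MB came from stocks in water. IC50 values were treated as Ki, assuming noncompetitive inhibition.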"}, "[5]": {"assay": "Inhibition of human recombinant glutathione reductase C58A mutant expressed in Escherichia coli SG5 at pH 6.9"}, "[6]": {"assay": "Inhibition of human recombinant glutathione reductase C63A mutant expressed in Escherichia coli SG5 at pH 6.9"}, "[7]": {"assay": "Inhibition of human recombinant glutathione reductase C58A/C63A mutant expressed in Escherichia coli SG5 at pH 6.9"}, "[8]": {"molecular_target": "T2, Thioredoxin reductase 1, cytoplasmic (Homo sapiens, UniProt Q16881)", "T2 sequence (Q16881 whole entry)": "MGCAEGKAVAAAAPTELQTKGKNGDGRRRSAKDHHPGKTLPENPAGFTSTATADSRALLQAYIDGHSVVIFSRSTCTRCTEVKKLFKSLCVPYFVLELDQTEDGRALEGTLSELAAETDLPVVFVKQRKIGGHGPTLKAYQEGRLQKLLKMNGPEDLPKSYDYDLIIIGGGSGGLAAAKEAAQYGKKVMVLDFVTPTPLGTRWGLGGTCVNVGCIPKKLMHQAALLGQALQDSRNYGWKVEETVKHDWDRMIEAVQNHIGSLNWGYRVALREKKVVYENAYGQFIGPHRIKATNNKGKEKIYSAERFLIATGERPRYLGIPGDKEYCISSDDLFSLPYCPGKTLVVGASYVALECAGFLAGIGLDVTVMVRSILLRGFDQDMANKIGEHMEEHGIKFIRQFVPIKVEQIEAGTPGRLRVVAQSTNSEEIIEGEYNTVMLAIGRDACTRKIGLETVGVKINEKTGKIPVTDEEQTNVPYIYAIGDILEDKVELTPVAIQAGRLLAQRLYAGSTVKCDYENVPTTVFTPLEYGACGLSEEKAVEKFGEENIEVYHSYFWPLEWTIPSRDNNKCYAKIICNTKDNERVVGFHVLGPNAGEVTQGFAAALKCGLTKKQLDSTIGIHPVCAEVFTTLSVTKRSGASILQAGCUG", "assay": "Inhibition of human recombinant TrxR1 at pH 7.4", "summary_of_the_method": "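Human TrxR (recombinant, or from placenta) was assayed at 10 mU/ml, 25°C, with its physiological substrate. The buffer was 100 mM potassium phosphate and 2 mM EDTA at pH 7.4, with NADPH as reductant. Routine measurements used His-tagged human thioredoxin 1 Cys73Ser. MB came from stocks in water. IC50 values were treated as Ki, assuming noncompetitive inhibition.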"}, "[9]": {"molecular_target": "T3, Dihydrolipoyl dehydrogenase, mitochondrial (Sus scrofa, UniProt P09623)", "T3 sequence (P09623 whole entry)": "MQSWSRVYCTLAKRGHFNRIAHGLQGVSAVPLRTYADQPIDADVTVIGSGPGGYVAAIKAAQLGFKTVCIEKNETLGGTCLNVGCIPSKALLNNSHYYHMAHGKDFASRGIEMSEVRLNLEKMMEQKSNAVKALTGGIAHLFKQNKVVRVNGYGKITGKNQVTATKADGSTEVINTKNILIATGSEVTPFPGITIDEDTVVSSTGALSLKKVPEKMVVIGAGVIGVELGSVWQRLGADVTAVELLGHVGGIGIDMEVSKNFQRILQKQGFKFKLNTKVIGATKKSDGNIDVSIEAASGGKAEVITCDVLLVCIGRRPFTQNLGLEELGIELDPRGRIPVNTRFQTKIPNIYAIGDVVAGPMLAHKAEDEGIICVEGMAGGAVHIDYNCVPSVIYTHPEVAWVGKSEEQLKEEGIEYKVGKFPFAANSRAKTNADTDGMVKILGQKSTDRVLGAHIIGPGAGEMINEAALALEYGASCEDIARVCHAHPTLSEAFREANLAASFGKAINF", "assay": "Inhibition of pig recombinant dihydrolipoamide dehydrogenase at pH 7.3"}, "[10]": {"assay": "Inhibition of Plasmodium falciparum glutathione reductase at pH 6.9", "summary_of_the_method": "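Recombinant P. falciparum GR, assayed at 25°C in 47 mM potassium phosphate, 1 mM EDTA, 200 mM KCl (pH 6.9). Physiological GSSG reduction was run with 10 mU/ml enzyme and NADPH. IC50 values were taken as Ki, assuming noncompetitive inhibition.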"}, "[11]": {"assay": "Inhibition of Plasmodium falciparum thioredoxin reductase at pH 7.4", "summary_of_the_method": "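Recombinant P. falciparum TrxR, at 25°C in 100 mM potassium phosphate, 2 mM EDTA (pH 7.4). Cognate-substrate reaction was run with 10 mU/ml enzyme, NADPH and P. falciparum thioredoxin 1 as substrate. IC50 taken as Ki, assuming noncompetitive inhibition.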"}, "[12]": {"molecular_target": "T4, Dihydrolipoyl dehydrogenase (Plasmodium falciparum, UniProt Q6KCB6)", "T4 sequence (Q6KCB6 whole entry)": "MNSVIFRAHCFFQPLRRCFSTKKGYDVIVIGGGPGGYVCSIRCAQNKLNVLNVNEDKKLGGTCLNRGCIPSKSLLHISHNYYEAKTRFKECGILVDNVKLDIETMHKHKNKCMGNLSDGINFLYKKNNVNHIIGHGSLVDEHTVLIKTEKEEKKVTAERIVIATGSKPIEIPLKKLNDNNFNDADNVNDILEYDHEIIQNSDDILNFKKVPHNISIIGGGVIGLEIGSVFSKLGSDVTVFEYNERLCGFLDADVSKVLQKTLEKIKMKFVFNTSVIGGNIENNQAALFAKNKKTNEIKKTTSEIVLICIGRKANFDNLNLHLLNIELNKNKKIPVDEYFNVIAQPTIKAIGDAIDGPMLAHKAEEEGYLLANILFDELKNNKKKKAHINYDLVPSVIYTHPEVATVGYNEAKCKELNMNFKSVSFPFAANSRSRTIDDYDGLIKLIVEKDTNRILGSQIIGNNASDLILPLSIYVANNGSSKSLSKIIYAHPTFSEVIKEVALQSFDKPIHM", "assay": "Inhibition of Plasmodium falciparum recombinant dihydrolipoamide dehydrogenase at pH 7.3"}}}
{"smiles": "CN(C)c1ccc2c(c1)Sc1cc(N(C)C)ccc1N2", "note": "[HYDROMETHYLTHIONINE]", "values": [{"measurement": "pKa", "setting": "[1]", "value": 4.5}, {"measurement": "solubility", "setting": "[2]", "value": "< 50", "unit": "µM"}]}
{"smiles": "CN(C)c1ccc2nc3ccc(N(C)C)cc3[s+]c2c1.[Cl-]", "note": "[METHYLENE BLUE ANHYDROUS]", "values": [{"measurement": "EC50", "setting": "Plasmodium falciparum", "value": 0.0065, "unit": "µM"}, {"measurement": "Kd", "setting": "Albumin", "value": 2.9, "unit": "µM"}, {"measurement": "Stability", "setting": "[3]", "value": "Stable"}, {"measurement": "IC50", "setting": "[4]", "value": 16.4, "unit": "µM"}, {"measurement": "IC50", "setting": "[5]", "value": "Not Active"}, {"measurement": "IC50", "setting": "[6]", "value": "Not Active"}, {"measurement": "IC50", "setting": "[7]", "value": "Not Active"}, {"measurement": "IC50", "setting": "[8]", "value": 30, "unit": "µM"}, {"measurement": "IC50", "setting": "[9]", "value": "> 1000", "unit": "µM"}, {"measurement": "IC50", "setting": "[10]", "value": 5.4, "unit": "µM"}, {"measurement": "IC50", "setting": "[11]", "value": 59, "unit": "µM"}, {"measurement": "IC50", "setting": "[12]", "value": "> 1000", "unit": "µM"}]}
